From ChEMBL document CHEMBL1127031, “Development of high-affinity 5-HT3 receptor antagonists. Structure-affinity relationships of novel 1,7-annelated indole derivatives” (J Med Chem, 1993)
pKi: −log10 of the molar value.

What was measured:
[1] = target: T1, Serotonin 3 (5-HT3) receptor (Rattus norvegicus, UniProt P35563+Q9JJ16); test: Displacement of [3H]GR-65630 binding to 5-hydroxytryptamine 3 receptor in rat brain cortical membranes; assay type: cell membranes, Membrane
T1 sequence (P35563 whole entry): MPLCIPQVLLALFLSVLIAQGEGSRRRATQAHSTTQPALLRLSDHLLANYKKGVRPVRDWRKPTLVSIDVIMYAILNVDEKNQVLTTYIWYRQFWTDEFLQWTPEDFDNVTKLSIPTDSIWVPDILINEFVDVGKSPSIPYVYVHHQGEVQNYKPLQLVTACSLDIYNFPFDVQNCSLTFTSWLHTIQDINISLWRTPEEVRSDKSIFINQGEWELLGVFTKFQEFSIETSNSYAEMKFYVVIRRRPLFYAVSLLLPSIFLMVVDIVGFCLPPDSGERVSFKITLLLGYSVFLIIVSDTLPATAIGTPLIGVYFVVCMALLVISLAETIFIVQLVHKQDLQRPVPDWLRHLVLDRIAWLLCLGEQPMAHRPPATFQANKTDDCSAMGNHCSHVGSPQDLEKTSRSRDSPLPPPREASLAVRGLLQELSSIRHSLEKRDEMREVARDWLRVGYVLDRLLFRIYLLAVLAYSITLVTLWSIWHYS
T1 sequence (Q9JJ16 whole entry): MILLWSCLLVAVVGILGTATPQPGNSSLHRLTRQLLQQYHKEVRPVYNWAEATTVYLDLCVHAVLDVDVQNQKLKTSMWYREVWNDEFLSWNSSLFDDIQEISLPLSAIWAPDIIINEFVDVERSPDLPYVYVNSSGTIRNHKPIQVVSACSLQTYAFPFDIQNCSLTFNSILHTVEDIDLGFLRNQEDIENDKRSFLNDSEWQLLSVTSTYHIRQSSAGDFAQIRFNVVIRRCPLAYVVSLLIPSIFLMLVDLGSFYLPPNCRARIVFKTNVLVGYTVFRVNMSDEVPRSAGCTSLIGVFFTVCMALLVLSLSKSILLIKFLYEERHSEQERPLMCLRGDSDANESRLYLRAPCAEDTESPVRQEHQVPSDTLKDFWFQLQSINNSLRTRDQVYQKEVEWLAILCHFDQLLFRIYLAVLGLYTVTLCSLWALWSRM
How it was run: (§1)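 Radioligand displacement on membrane preparations with glass-fibre filtration and liquid scintillation counting of tritium after overnight equilibration. Four to six test concentrations were used. IC50 came from log-probit linear regression. Ki = IC50/(1 + S/Kd), where S is the [3H]label concentration. Ki is the mean of at least three independent experiments run on different days with different membrane preparations.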

Mus musculus = organism: Mus musculus; test: Lowest effective dose affecting behavioral parameter in at least half of the animals.
[2] = target: Muscarinic acetylcholine receptor M2 (Rattus norvegicus, UniProt P10980); test: The binding affinity was measured on muscarine M2 receptor using [3H]- N-Me-SCOPOL as radioligand.
How it was run: (§2)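 Radioligand displacement on tissue membrane suspensions, with 4–6 concentrations of unlabeled test drug. Bound label was collected on GF/B glass-fibre filters, equilibrated overnight in scintillant, and counted for tritium. […] Ki = IC50/(1 + S/Kd), where S is the label concentration. Each value is the mean of ≥3 independent experiments on different days with different membrane preparations.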

[3] = target: Kappa-type opioid receptor (Rattus norvegicus, UniProt P34975); test: The binding affinity was measured on kappa-opiate receptor using [3H]- EKC as radioligand.
D(2) dopamine receptor = D(2) dopamine receptor (Rattus norvegicus, UniProt P61169); test: The binding affinity was measured on dopamine receptor D2 using [3H]- spiperone as radioligand.
[4] = target: Muscarinic acetylcholine receptor M1 (Rattus norvegicus, UniProt P08482); test: The binding affinity was measured on muscarine M1 receptor using [3H]- pirenzepine as radioligand.
[5] = target: Cholecystokinin receptor type A (Rattus norvegicus, UniProt P30551); test: The binding affinity was measured on cholecystokinin type A receptor using [3H]- CCK-8 as radioligand.
[6] = The binding affinity was measured on substance P as radioligand.; design: species or system Rattus norvegicus
[7] = The binding affinity was measured on Na+2(BTX)brain receptor using [3H]- batrachotox as radioligand.; design: species or system Rattus norvegicus
Histamine H1 receptor = Histamine H1 receptor (Rattus norvegicus, UniProt P31390); test: The binding affinity was measured on histamine H1 receptor using [3H]- mepyramine as radioligand.
Rattus norvegicus [8] = organism: Rattus norvegicus; test: Dose of antagonist which inhibits the by the 2-Me-5-HT induced slowing of the heart rate by 10 beats/5 s.; assay type: functional
How it was run: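 Von Bezold-Jarisch reflex test in unrestrained conscious rats, with the compound given orally. The bradycardia (slowing of heart rate) was induced by 2-Me-5-HT. The value is the antagonist dose that reduces this slowing by 10 beats/5 s.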

[9] = target: Thyrotropin-releasing hormone receptor (Rattus norvegicus, UniProt Q01717); test: The binding affinity was measured on TRH receptor using [3H]- MeTRH as radioligand.
[10] = target: Glutamate receptor ionotropic, NMDA 2C (Rattus norvegicus, UniProt Q00961); test: The binding affinity was measured on NMDA receptor using [3H]- CGS-19755 as radioligand.
Histamine H3 receptor = Histamine H3 receptor (Rattus norvegicus, UniProt Q9QYN8); test: The binding affinity was measured on histamine H3 receptor using [3H]- N-Me-histam as radioligand.
[11] = target: Interleukin-6 receptor subunit alpha (Rattus norvegicus, UniProt P22273); test: The binding affinity was measured on […] receptor using [3H]- IL-6 as radioligand.; how it was run: as §2
[12] = target: Sigma non-opioid intracellular receptor 1 (Rattus norvegicus, UniProt Q9R0C9); test: The binding affinity was measured on sigma receptor using [3H]- (+)-3-PPP as radioligand.
[13] = target: GABA-A receptor; anion channel; test: Displacement of [3H]DH-muscimol from rat GABA-A receptor; assay type: protein-complex assay; how it was run: as §1
D(1A) dopamine receptor = D(1A) dopamine receptor (Rattus norvegicus, UniProt P18901); test: The binding affinity was measured on dopamine receptor D1 using [3H]- dopamine as radioligand.
Adrenergic receptor beta = Adrenergic receptor beta (Rattus norvegicus, UniProt P18090+P10608+P26255); test: The binding affinity was measured on beta-1,2-adrenergic receptor using [3H]- DHA as radioligand.; assay type: protein assay
[14] = The binding affinity was measured on melatonin receptor using [3H]- 2-iodo-melat as radioligand.
[15] = target: Muscarinic acetylcholine receptor M3 (Rattus norvegicus, UniProt P08483); test: The binding affinity was measured on muscarine M3 receptor using [3H]- N-Me-SCOPOL as radioligand.
Cavia porcellus = organism: Cavia porcellus; test: The pA2 is the negative logarithm of the molar concentration of an antagonist which necessitates the doubling of the agonist dose to couteract the effect of that antagonist and restore the original response was measured in guinea pig isolated ileu m test.
[16] = target: Gastrin/cholecystokinin type B receptor (Rattus norvegicus, UniProt P30553); test: The binding affinity was measured on cholecystokinin type B receptor using [3H]- CCK-8 as radioligand.
[17] = The binding affinity was measured on glycine strych. ins receptor using [3H]- 5,7-diClkyn.acid as radioligand.; design: species or system Rattus norvegicus
Mu-type opioid receptor = Mu-type opioid receptor (Rattus norvegicus, UniProt P33535); test: The binding affinity was measured on mu-opiate receptor using [3H]- naloxone as radioligand.
[18] = target: Delta-type opioid receptor (Rattus norvegicus, UniProt P33533); test: The binding affinity was measured on delta-opiate receptor using [3H]- dadle as radioligand.
[19] = target: T2, Voltage-gated L-type calcium channel (Rattus norvegicus, UniProt P22002+Q02485+P27732); test: Inhibition of [3H]nitrendipine binding to L-type calcium channel dihydropyridine site of rat brain; how it was run: as §2
D(3) dopamine receptor = D(3) dopamine receptor (Rattus norvegicus, UniProt P19020); test: The binding affinity was measured on dopamine receptor D3 using [3H]- spiperone as radioligand.
[20] = target: Alpha-2A adrenergic receptor (Rattus norvegicus, UniProt P22909); test: The binding affinity was measured on alpha-2-adrenergic receptor using [3H]- clonidine as radioligand.
[21] = target: GABA-A receptor; anion channel; test: Displacement of [3H]- Diazepam from rat GABA-A benzodiazepine receptor; assay type: protein-complex assay; how it was run: as §1
[22] = target: T2, Voltage-gated L-type calcium channel; test: Inhibition of [3H]D-888 binding to L-type calcium channel verapamil site of rat brain; how it was run: as §2
Rattus norvegicus [23] = organism: Rattus norvegicus; test: The pA2 is the negative logarithm of the molar concentration of an antagonist which necessitates the doubling of the agonist dose to couteract the effect of that antagonist and restore the original response was measured in rat isolated vagus nerve test.; assay type: functional; conditions: read-out: pA2 (converted)

Sequence of Muscarinic acetylcholine receptor M2 (P10980 whole entry): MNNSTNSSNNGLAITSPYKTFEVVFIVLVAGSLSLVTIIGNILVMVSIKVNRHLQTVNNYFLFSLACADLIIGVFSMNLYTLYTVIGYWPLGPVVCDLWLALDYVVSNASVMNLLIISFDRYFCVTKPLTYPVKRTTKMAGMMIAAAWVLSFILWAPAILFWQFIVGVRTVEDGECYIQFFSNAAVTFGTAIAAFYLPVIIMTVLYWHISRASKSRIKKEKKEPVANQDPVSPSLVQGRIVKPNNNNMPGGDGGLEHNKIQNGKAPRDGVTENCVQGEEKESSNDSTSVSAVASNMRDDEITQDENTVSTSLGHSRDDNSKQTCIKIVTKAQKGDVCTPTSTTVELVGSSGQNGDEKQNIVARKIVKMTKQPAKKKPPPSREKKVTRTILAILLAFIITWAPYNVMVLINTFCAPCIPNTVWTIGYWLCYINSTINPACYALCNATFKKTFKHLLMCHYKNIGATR
Sequence of Delta-type opioid receptor (P33533 whole entry): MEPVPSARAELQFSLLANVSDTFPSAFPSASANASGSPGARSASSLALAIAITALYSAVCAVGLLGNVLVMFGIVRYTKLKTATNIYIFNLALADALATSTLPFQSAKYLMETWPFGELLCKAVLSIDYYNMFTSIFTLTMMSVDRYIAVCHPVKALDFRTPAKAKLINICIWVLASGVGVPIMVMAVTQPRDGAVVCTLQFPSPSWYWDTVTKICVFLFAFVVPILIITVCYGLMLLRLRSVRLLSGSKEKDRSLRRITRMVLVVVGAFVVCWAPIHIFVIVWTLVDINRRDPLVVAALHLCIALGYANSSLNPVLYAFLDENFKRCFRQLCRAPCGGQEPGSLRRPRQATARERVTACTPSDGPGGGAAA
Sequence of Glutamate receptor ionotropic, NMDA 2C (Q00961 whole entry): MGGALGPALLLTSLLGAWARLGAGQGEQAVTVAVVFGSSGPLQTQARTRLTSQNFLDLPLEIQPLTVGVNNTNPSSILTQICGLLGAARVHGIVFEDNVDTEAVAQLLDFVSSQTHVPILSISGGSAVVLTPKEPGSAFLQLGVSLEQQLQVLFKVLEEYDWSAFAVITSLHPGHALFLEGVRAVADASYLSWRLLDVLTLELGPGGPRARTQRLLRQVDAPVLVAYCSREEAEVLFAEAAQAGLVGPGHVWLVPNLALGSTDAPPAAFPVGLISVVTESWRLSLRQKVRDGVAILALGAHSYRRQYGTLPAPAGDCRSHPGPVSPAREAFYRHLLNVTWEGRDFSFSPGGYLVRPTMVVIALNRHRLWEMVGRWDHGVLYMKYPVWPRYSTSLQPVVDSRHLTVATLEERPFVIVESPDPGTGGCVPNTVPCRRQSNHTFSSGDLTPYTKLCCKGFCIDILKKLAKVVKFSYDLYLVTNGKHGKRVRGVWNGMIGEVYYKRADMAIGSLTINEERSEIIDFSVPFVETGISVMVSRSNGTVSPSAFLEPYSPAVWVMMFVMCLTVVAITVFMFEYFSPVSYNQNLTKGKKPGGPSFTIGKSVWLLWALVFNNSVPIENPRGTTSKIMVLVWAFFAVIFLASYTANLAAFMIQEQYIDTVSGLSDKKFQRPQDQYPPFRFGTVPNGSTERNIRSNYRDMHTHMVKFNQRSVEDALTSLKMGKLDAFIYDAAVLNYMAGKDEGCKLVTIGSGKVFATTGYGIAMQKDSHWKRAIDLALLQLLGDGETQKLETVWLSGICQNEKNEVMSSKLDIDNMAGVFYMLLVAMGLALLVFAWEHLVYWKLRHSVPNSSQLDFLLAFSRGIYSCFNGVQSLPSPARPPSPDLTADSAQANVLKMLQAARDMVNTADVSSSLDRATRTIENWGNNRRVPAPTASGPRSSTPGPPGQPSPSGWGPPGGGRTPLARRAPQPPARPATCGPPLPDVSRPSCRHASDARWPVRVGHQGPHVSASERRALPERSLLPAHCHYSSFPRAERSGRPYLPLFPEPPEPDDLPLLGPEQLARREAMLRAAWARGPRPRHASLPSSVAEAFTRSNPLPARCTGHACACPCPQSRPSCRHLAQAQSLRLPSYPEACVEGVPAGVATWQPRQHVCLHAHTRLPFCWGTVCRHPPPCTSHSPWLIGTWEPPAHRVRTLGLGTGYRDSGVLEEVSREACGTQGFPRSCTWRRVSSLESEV
Sequence of Sigma non-opioid intracellular receptor 1 (Q9R0C9 whole entry): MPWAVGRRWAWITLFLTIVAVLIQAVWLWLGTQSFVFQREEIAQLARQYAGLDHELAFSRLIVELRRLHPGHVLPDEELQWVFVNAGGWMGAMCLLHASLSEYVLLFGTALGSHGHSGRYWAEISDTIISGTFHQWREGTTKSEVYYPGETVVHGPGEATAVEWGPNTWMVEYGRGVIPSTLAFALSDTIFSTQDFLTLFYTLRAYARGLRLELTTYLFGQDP
Sequence of Alpha-2A adrenergic receptor (P22909 whole entry): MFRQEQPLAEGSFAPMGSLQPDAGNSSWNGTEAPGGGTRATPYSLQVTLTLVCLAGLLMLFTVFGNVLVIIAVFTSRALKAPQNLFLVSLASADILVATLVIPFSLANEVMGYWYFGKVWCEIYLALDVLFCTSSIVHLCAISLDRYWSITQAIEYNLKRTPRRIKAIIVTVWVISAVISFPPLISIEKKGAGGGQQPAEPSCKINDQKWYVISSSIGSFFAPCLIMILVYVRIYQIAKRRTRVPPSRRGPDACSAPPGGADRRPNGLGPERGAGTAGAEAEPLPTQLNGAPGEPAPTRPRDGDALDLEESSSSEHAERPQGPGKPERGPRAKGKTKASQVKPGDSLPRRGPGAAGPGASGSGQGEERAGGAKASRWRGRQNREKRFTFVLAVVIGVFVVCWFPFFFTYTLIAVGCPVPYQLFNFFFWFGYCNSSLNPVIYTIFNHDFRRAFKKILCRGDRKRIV
Sequence of Interleukin-6 receptor subunit alpha (P22273 whole entry): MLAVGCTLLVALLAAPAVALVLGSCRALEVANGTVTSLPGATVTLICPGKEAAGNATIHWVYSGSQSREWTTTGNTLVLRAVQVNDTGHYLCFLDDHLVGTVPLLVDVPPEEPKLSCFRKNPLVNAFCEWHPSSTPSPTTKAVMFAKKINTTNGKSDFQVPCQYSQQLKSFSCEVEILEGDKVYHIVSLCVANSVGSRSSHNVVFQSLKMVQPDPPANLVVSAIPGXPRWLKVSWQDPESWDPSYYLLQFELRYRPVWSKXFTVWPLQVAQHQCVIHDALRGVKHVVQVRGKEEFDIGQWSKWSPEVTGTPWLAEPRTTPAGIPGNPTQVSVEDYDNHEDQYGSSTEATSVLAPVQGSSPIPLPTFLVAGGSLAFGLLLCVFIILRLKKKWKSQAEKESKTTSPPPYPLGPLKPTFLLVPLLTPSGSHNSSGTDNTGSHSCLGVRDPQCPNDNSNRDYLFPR
Sequence of Gastrin/cholecystokinin type B receptor (P30553 whole entry): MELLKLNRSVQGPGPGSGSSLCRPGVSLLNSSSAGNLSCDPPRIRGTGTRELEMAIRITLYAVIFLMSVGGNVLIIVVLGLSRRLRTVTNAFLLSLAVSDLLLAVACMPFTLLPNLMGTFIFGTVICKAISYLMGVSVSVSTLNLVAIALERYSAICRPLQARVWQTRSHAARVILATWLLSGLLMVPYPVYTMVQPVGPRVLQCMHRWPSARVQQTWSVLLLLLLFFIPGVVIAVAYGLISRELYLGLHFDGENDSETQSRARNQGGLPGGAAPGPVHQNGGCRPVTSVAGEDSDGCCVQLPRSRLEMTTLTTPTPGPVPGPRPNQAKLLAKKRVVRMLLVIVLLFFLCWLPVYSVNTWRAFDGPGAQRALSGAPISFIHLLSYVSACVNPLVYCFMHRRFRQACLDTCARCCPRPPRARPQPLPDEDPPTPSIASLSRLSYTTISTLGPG
Sequence of Kappa-type opioid receptor (P34975 whole entry): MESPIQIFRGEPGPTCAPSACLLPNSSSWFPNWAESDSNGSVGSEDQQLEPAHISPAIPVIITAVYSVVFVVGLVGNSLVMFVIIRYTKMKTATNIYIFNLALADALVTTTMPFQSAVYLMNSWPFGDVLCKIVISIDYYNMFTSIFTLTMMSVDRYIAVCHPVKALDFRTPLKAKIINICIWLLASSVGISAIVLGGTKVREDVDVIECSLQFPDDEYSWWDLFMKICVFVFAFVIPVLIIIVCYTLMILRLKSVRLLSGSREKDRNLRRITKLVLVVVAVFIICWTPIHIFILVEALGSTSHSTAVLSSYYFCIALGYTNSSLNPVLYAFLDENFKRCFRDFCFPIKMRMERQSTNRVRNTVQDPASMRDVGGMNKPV
Sequence of Histamine H3 receptor (Q9QYN8 whole entry): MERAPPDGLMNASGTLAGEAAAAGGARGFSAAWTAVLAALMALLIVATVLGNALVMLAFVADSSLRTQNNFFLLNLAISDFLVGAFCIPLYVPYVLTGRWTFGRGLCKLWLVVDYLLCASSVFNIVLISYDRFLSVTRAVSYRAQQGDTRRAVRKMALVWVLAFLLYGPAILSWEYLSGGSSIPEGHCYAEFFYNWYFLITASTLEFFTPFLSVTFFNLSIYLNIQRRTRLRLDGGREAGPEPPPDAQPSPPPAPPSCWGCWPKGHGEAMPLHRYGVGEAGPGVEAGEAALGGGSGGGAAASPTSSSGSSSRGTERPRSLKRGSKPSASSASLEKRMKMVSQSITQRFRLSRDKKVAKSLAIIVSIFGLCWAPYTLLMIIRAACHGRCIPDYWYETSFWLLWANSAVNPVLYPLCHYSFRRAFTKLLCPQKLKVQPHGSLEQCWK
Sequence of Thyrotropin-releasing hormone receptor (Q01717 whole entry): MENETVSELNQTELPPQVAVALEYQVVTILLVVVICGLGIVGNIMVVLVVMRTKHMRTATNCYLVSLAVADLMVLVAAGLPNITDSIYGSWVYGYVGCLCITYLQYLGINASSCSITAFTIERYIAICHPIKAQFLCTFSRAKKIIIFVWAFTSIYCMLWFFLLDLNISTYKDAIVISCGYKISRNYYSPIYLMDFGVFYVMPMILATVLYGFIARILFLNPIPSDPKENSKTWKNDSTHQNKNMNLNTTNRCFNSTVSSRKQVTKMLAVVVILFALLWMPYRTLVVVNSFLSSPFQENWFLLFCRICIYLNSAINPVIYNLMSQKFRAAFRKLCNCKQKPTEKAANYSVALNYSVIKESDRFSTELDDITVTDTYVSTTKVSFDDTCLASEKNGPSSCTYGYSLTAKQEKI

In the case of Cc1nccn1CC1CCc2c(c3cccc4c3n2CC4)C1=O (racemic), the pKi [1] was 9.64.

For Cc1[nH]cnc1CCC(=O)c1cn(C)c2ccccc12, the pKi [1] was 9.55.

For Cc1nccn1C[C@H]1CCc2c(c3cccc4c3n2CCC4)C1=O [CILANSETRON], the LED (Mus musculus) was 30 mg/kg, the pKi [2] was < 5.00 and the pKi [3] was < 5.00. For the same molecule, the pKi (D(2) dopamine receptor) was < 5.00, the pKi [4] was 6.04 and the pKi [5] was < 5.00. For the same molecule, the pKi [6] was < 5.00, the pKi [7] was < 5.00 and the pKi (Histamine H1 receptor) was 5.19. The ED10 (Rattus norvegicus [8]) was 0.026 mg/kg, the pKi [9] was < 5.00 and the pKi [10] was < 5.00. The pKi (Histamine H3 receptor) was < 5.00, the pKi [11] was < 5.00 and the pKi [12] was 6.47. The pKi [13] was < 5.00, the pKi (D(1A) dopamine receptor) was < 5.00 and the Ki (Adrenergic receptor beta) was > 10 µM. The pKi [14] was < 5.00, the pKi [15] was < 5.00 and the Kb (Cavia porcellus) was 0.0158 µM. The pKi [16] was < 5.00, the pKi [17] was < 5.00 and the pKi (Mu-type opioid receptor) was 5.07. The pKi [18] was < 5.00, the Ki [19] was > 10 µM and the pKi (D(3) dopamine receptor) was < 5.00. The pKi [20] was < 5.00, the pKi [21] was < 5.00 and the Ki [22] was 5.4 µM. For the same molecule, the Kb (Rattus norvegicus [23]) was 0.000115 µM.

Work on Cc1nccn1CC1CCc2c(c3cccc4c3n2CCCC4)C1=O (racemic) yielded a pKi [1] of 9.12.

In the case of Cc1nccn1CC1CCc2c(c3ccccc3n2C)C1=O (stereo not drawn) [ONDANSETRON], the LED (Mus musculus) was 3 mg/kg, the pKi [2] was < 5.00 and the pKi [3] was < 5.00. The pKi (D(2) dopamine receptor) was < 5.00, the pKi [4] was 5.29 and the pKi [5] was < 5.00. The pKi [6] was < 5.00, the pKi [7] was < 5.00 and the pKi (Histamine H1 receptor) was < 5.00. The ED10 (Rattus norvegicus [8]) was 0.165 mg/kg, the pKi [9] was < 5.00 and the pKi [10] was < 5.00. For the same molecule, the pKi (Histamine H3 receptor) was < 5.00, the pKi [11] was < 5.00 and the pKi [12] was 6.17. The pKi [13] was < 5.00, the pKi (D(1A) dopamine receptor) was < 5.00 and the Ki (Adrenergic receptor beta) was > 10 µM. The pKi [14] was < 5.00, the pKi [15] was < 5.00 and the Kb (Cavia porcellus) was 0.158 µM. For the same molecule, the pKi [16] was < 5.00, the pKi [17] was < 5.00 and the pKi (Mu-type opioid receptor) was 5.54. The pKi [18] was < 5.00, the Ki [19] was > 10 µM and the pKi (D(3) dopamine receptor) was < 5.00. For the same molecule, the pKi [20] was < 5.00, the pKi [21] was < 5.00 and the Ki [22] was > 10 µM. For the same molecule, the Kb (Rattus norvegicus [23]) was 0.00102 µM.

Cc1[nH]cnc1CCC(=O)c1cn2c3c(cccc13)CCC2 gave a pKi [1] of 10.12.

For Cc1[nH]cnc1CCC(=O)c1cn2c3c(cccc13)CCCC2, the pKi [1] was 9.48.

For Cc1nc[nH]c1CCC(=O)c1cn2c3c(cccc13)SCC2, the pKi [1] was 9.72.

With Cc1nccn1CC1CCc2c(c3cccc4c3n2CCCCC4)C1=O (racemic) the pKi [1] was 8.96.

Work on Cc1nccn1CC1CCc2c(c3cccc4c3n2CCCC4)C1=O (single isomer, unassigned; (-)) yielded a pKi [1] of 9.19.

With Cc1nccn1CC1CCc2c(c3cccc4c3n2CCCC4)C1=O (single isomer, unassigned; (+)) the pKi [1] was 9.03.

Cc1nccn1CC1CCc2c(c3cccc4c3n2CCO4)C1=O (racemic) gave a pKi [1] of 8.89.

For Cc1nccn1CC1CCc2c(c3cccc4c3n2CCS4)C1=O (racemic), the pKi [1] was 9.11.
